Columns and labels:
[1] = biological target: T1, Neutrophil elastase (Homo sapiens) (UniProt P08246); test: Second order rate constant for enzyme-inhibitor complex Human Leukocyte Elastase inhibition was determined
T1 sequence (whole entry): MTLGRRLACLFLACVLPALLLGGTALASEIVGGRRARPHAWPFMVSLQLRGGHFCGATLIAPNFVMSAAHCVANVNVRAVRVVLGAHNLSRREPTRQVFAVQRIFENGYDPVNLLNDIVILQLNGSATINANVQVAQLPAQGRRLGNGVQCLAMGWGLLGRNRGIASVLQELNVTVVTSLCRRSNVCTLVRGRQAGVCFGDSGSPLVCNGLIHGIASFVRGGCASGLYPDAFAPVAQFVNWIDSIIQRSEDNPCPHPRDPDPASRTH
How it was run: (§1)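 Progress-curve assay at 25 °C with HLE purified from human leukocytes, in 50 mM sodium phosphate, 500 mM NaCl, pH 7.8. Substrate was MeOSuc-Ala-Ala-Pro-Val-pNA (200 μM final, 405 nm, 30–75 min) or, for a few inhibitors, Suc-Ala-Ala-Pro-Val-AMC (125 μM final, ex 340/em 460 nm, 4–5 min). […] Curves were fitted by slow-binding kinetics (k_obs = k_on'[I] + k_off).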

[2] = Alkaline hydrolysis rate (logk-OH); type: ADME; conditions: 50 mM CAPS, pH 10.5 or 11.5, 25 °C
How it was run: (§2)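 Thienooxazinone loss followed spectrophotometrically at a fixed wavelength (330–355 nm) in 50 mM CAPS, pH 10.5 or 11.5, 25 °C. Final inhibitor concentration 10–25 μM, 5% final DMSO. Curves analysed as first-order reactions. For some compounds at pH 10.5, reverse-phase HPLC aliquots were taken every 3 h over 24 h, with peak areas at 240 nm fitted to a first-order equation.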

[3] = Alkaline hydrolysis rate (k-OH); type: ADME; how it was run: as §2
[4] = biological target: T2, Neutrophil elastase (Homo sapiens, UniProt P08246); test: Steady state inhibition constant for Human Leukocyte Elastase inhibition; how it was run: as §1
T2 sequence (P08246 whole entry): T1 sequence (whole entry)

[5] = biological target: T2, Neutrophil elastase; test: Negative logarithm of steady state constant Ki for enzyme-inhibitor complex Human Leukocyte Elastase inhibition; how it was run: as §1
[6] = biological target: T1, Neutrophil elastase (Homo sapiens)

SMILES | kon (10e3* M-1 s-1) [1] | Log kOH- [2] | kOH- [3] [M⁻¹ s⁻¹] | Ki [4] [nM] | Ki [5] [nM] | koff [6] | Kon (10e3* M-1 s-1) [1]
CN(c1nc2sc3c(c2c(=O)o1)CCCC3)C1CCCCC1 | < 0.6 |  |  |  |  |  | 
CC(C)Nc1nc2sc3c(c2c(=O)o1)CCCC3 |  | -0.49 | 0.323 | 145 | 145 |  | 
CCOc1nc2scc(C(C)C)c2c(=O)o1 |  | 0.47 | 2.98 | 5.61 | 5.62 |  | 
CCOc1nc2sc3c(c2c(=O)o1)CCCC3 |  | 0.44 | 2.77 | 1.36 | 1.35 |  | 
CCCOc1nc2sc3c(c2c(=O)o1)CCCC3 |  | 0.44 | 2.75 | 1.43 | 1.45 |  | 
CC(C)Nc1nc2sccc2c(=O)o1 |  | -0.48 | 0.332 | 41.8 | 41.7 |  | 
CC(C)COc1nc2sc3c(c2c(=O)o1)CCCC3 |  | 0.26 | 1.83 | 51 | 51.3 |  | 
CCN(CC)c1nc2sc3c(c2c(=O)o1)CCCC3 |  | -1.59 | 0.025 | 16.3 | 16.2 |  | 
O=c1oc(N2CCOCC2)nc2sc3c(c12)CCCC3 | < 0.8 | -1.08 | 0.083 |  |  |  | 
CSc1nc2sc3c(c2c(=O)o1)CCCC3 | 272 | 0.21 | 1.63 | 5.74 | 5.75 | 15.6 | 

Further lines, results first:

kon (10e3* M-1 s-1) [1] | Log kOH- [2] | kOH- [3] [M⁻¹ s⁻¹] | Ki [4] [nM] | Ki [5] [nM] | koff [6] | Kon (10e3* M-1 s-1) [1] | SMILES
 | -0.16 | 0.69 | 101 | 100 |  |  | Cc1sc2nc(SCc3ccccc3)oc(=O)c2c1C
< 0.6 | -1.63 | 0.023 |  |  |  |  | CCN(CC)c1nc2sc(C)c(C)c2c(=O)o1
 | 0.45 | 2.82 | 10.7 | 10.7 |  |  | CCOc1nc2sc(C)c(C)c2c(=O)o1
 | 0.39 | 2.48 | 4.02 | 3.98 |  |  | CCCOc1nc2sc(C)c(C)c2c(=O)o1
 | -0.04 | 0.92 | 17.9 | 17.8 |  |  | COC(=O)CSc1nc2sc3c(c2c(=O)o1)CCCC3
 | -0.22 | 0.59 | 5.7 | 5.75 |  |  | CCSc1nc2sc3c(c2c(=O)o1)CCCC3
< 0.6 | -1.07 | 0.085 |  |  |  |  | Cc1sc2nc(N3CCOCC3)oc(=O)c2c1C
1.13 | -1.14 | 0.073 | 75.5 | 75.9 | 0.85 |  | Cc1sc2nc(NC(C)C)oc(=O)c2c1C
0.685 | 0.01 | 1.03 | 238 | 240 | 1.63 |  | COC(=O)CSc1nc2sc(C)c(C)c2c(=O)o1
 | -0.45 | 0.355 | 290 | 288 |  |  | O=c1oc(SCc2ccccc2)nc2sc3c(c12)CCCC3
 | 0.1 | 1.27 | 2.73 | 2.75 |  |  | CCSc1nc2sc(C)c(C)c2c(=O)o1
 | 0.22 | 1.65 | 35 | 34.7 |  |  | CSc1nc2sc(C)c(C)c2c(=O)o1
 | -1.11 | 0.077 |  |  |  | < 0.8 | Cc1sc2nc(N(C)C3CCCCC3)oc(=O)c2c1C
 | 0.41 | 2.55 | 133 | 135 |  |  | Cc1sc2nc(OCC(C)C)oc(=O)c2c1C
